Published values of several laboratories.
Each line is one published result; the experiments were not run side by side.
Target: cAMP-dependent protein kinase catalytic subunit beta (PRKACB, Homo sapiens, UniProt P22694)

`O=C(c1ccc(Nc2ncc(Cl)c(-c3ccc(Cl)s3)n2)cc1)N1CCC(N2CCCC2)CC1` gave a remaining binding of 100% (binding, competition with immobilised ligand; 1 µM).
`c1cnn2ncc(-c3ccnc(N4CCC45COC5)n3)c2c1` has a remaining binding of 92% (binding, competition with immobilised ligand; 1 µM).
With `COc1cnc(Nc2cccc(S(N)(=O)=O)c2)nc1N1CCN(c2ccccc2)CC1` the remaining binding was 85% (binding, competition with immobilised ligand; 1 µM).
With `O=C(NCCCN1CCOCC1)c1ccc(Nc2ncc(Cl)c(-c3ccc(Cl)s3)n2)cc1` the remaining binding was 100% (binding, competition with immobilised ligand; 1 µM).
With `Cc1cnn2ncc(-c3ccnc(N(C)C)n3)c2c1` the remaining binding was 96% (binding, competition with immobilised ligand; 1 µM).
With `O=C(NCCCC1CCCCC1)c1ccc(CNC(=O)c2cnn(-c3ccccc3)c2C(F)(F)F)cc1` the remaining binding was 100% (cell-free assay, competition with immobilised ligand; 0.1 µM).
The remaining binding of `C[C@@H](c1ccc(-n2cnc3c(N)ncnc32)cc1)N1CCc2nn(C)c(Cc3ccccc3)c2C1=O` is reported as 100% (binding, competition with immobilised ligand; 0.1 µM).
`Cc1nc(Cc2cccc(C(F)(F)F)c2)sc1-c1ccc(C(N)=O)nc1` has a remaining binding of 92% (cell-free assay, competition with immobilised ligand; 1 µM).
For `CN(c1nccc(-c2cnn3ncccc23)n1)C1CC1`, the remaining binding was 99% (binding; 1 µM).
`COc1cc(-c2cn(C3CCc4c(F)cccc4N(CC(F)(F)F)C3=O)nn2)ccc1-n1cnc(C)c1` (centres unmarked) has a remaining binding of 95% (cell-free assay, competition with immobilised ligand; 1 µM).
For `O=C(NCCCN1CCOCC1)c1ccc(Nc2nccc(-c3cc4ccccc4s3)n2)cc1`, the remaining binding was 100% (binding, competition with immobilised ligand; 1 µM).
`O=C(O)c1cc(-c2ccc(C3CCNCC3)cc2)c2ccc(-c3ccc(C(F)(F)F)cc3)cc2c1` has a remaining binding of 100% (cell-free assay, competition with immobilised ligand; 1 µM).
`c1cncc(-c2cccc(Nc3nccc(NC4CCCCC4)n3)c2)c1` has a remaining binding of 56% (binding, competition with immobilised ligand; 10 µM).
`C[C@H]1CCN(c2nccc(-c3cnn4ncccc34)n2)C1` has a remaining binding of 99% (binding, competition with immobilised ligand; 1 µM).
The remaining binding of `COc1ccc2c(O[C@@H]3C[C@H]4C(=O)N[C@]5(C(=O)O)CC5/C=C\CCCCC[C@H](NC(=O)OC5CCCC5)C(=O)N4C3)cc(-c3csc(NC(=O)C(C)C)n3)nc2c1C` (some centres unmarked) is reported as 100% (cell-free assay, competition with immobilised ligand; 1 µM).
For `CCN1CCN(Cc2ccc(C(=O)Nc3ccc(C)c(Oc4ccc5c(c4)CC(=O)N5)c3)cc2C(F)(F)F)CC1`, the remaining binding was 80% (binding, competition with immobilised ligand; 1 µM).
`COc1ccnn2ncc(-c3ccnc(N(C)C)n3)c12` has a remaining binding of 95% (binding, competition with immobilised ligand; 1 µM).
For `NS(=O)(=O)c1cc(NC(=O)Cc2ccccc2)ccc1Oc1cccc(Cl)c1`, the remaining binding was 100% (cell-free assay, competition with immobilised ligand; 1 µM).
`C=CC(=O)N1CCC(C(=O)NCC(=O)N2CCN(c3nc(-c4cnc(N)nc4C(F)F)nc(N4CCOCC4)n3)CC2)CC1` has a remaining binding of 90% (binding, competition with immobilised ligand; 1 µM).
With `O=C(Nc1c[nH]nc1C(=O)NC1CCNCC1)c1cc(F)cc(F)c1` the remaining binding was 100% (binding, competition with immobilised ligand; 1 µM).
